This note sets out measurements from ChEMBL document CHEMBL1132961 (J Med Chem, 2000).

In data set [1] the target is Human immunodeficiency virus type 1 protease (Human immunodeficiency virus 1, UniProt Q72874). The data set can be described thus: Tested for binding affinity against protease.
The nature of data set [2]: (§1) Concentration which elicits cytotoxicity in 50% of uninfected human lymphocyte derived CEM cells. In kind it is cell-based, CCRF-CEM. The conditions noted are these: uninfected CCRF-CEM cells, read-out: TC50 (the source's name). The procedure, abridged:
(§2)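 Cytotoxicity measured in uninfected human lymphocyte-derived CEM cells by XTT protocol.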

Data set [3] concerns Human immunodeficiency virus 1. The data set can be described thus: Effective concentration at which 50% of the HIV-IIIB-infected human lymphocyte-derived CEM cells protected from HIV-1 infection.
For data set [4], the target named is T1, CYP2D6 (Homo sapiens, UniProt P10635). The data set can be described thus: Residual activity of cytochrome P4502D6 at 10 uM.
T1 sequence (P10635 whole entry): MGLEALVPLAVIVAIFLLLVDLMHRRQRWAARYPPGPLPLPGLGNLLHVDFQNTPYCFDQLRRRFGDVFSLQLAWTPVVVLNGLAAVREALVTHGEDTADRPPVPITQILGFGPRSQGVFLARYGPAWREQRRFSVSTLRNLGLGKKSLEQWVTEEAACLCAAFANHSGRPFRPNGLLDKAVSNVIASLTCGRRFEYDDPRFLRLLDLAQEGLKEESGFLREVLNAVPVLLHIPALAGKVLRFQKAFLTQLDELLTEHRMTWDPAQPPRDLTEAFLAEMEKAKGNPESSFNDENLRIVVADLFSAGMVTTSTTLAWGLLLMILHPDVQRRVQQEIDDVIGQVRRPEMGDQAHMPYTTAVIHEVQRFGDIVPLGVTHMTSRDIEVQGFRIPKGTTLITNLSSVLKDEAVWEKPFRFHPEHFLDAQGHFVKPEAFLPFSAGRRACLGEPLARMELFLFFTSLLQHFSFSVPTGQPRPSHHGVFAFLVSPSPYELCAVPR
Data set [5] has as its target T2, CYP2C9 (Homo sapiens, UniProt P11712). In words: Residual activity of cytochrome P450 2C9 at 100 uM.
A short description of data set [6]: Tested for cytotoxic activity against HIV-1 1002-60 in PBMC cells. In kind it is cell-based. The note with it: human, read-out: TC50 (the source's name).
Data set [7] is described as follows: Tested for cytotoxic activity against HIV-1 1026-60 in PBMC cells. It is filed as cell-based. The conditions noted are these: human, read-out: TC50 (the source's name).
Data set [8] in a line: Tested for cytotoxic activity against HIV-1 144-44 in PBMC cells. It is filed as cell-based. The note with it: human, read-out: TC50 (the source's name).
In data set [9] the target is T2, CYP2C9. In words: Residual activity of cytochrome P450 2C9 at 1 uM.
For data set [10], the target named is T1, CYP2D6. In words: Residual activity of cytochrome P4502D6 at 1 uM.
Data set [11] deals with T2, CYP2C9. In words: Residual activity of cytochrome P450 at 10 uM.
Data set [12] has as its system PBMC. In words: (§3) Effective concentration required for antiviral activity against HIV-1 144-44 in PBMC cells. It is filed as functional, cell-based. The note with it: Homo sapiens. The procedure, abridged:
(§4)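 PBMC cells infected with HIV-1 clinical isolates, using an XTT cytopathic assay similar to the CEM assay. EC50 read as protection from viral cytopathic effect.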

The target of data set [13] is T1, CYP2D6. In words: Residual activity of cytochrome P4502D6 at 100 uM.
Data set [14] concerns PBMC. The data set can be described thus: (§5) Effective concentration required for antiviral activity against HIV-1 1026-60 in PBMC cells. In kind it is functional, cell-based. The conditions noted are these: Homo sapiens. The procedure, abridged: as §4
The subject of data set [15] is PBMC. In words: (§6) Effective concentration required for antiviral activity against HIV-1 1002-60 in PBMC cells. In kind it is functional, cell-based. The conditions noted are these: Homo sapiens. The procedure, abridged:
as §4

Data set [16] relates to CCRF-CEM. The data set is described as §1. The conditions noted are these: ccrf-cem, read-out: TC50 (the source's name). It is filed as cell-based. An outline of the steps: as §2
Data set [17] addresses T3, CYP3A4 (Homo sapiens, UniProt P08684). In words: Residual activity of cytochrome P4503A4 at 100 uM.
Data set [18] is described as follows: Effective concentration required for antiviral activity against HIV-1 TEKI in PBMC cells. It is filed as functional, cell-based. The conditions noted are these: Homo sapiens. The procedure, abridged: as §4
The target in data set [19] is T3, CYP3A4. In words: Residual activity of cytochrome P4503A4 at 10 uM.
Data set [20] in a line: Effective concentration required for antiviral activity against HIV-1 SLKA in PBMC cells. It is filed as functional, cell-based. The note with it: Homo sapiens. The procedure, abridged: as §4
Data set [21] concerns the target T3, CYP3A4. In words: Residual activity of cytochrome P4503A4 at 1 uM.
A short description of data set [22]: AUC value in mice. The conditions noted are these: mouse, plasma. In kind it is ADME, organism-based. The procedure, abridged:
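Mice dosed orally by gavage at 25 mg/kg. Vehicle was usually 20% 0.1 N NaOH/80% 0.5% methylcellulose, and in two cases 20% 0.1 N NaOH/80% PEG 400. Plasma Cmax and AUC measured; AUC not determined where Cmax was too low.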

Data set [23] is described as follows: as §3. In kind it is functional, cell-based. The conditions noted are these: Homo sapiens. The procedure, abridged: as §4
Data set [24] can be described thus: Effective concentration required for antiviral activity against HIV-1 WeJo in PBMC cells. It is filed as functional, cell-based. The note with it: Homo sapiens. An outline of the steps: as §4
A short description of data set [25]: as §5. In kind it is functional, cell-based. The note with it: Homo sapiens. An outline of the steps:
as §4

Data set [26] is described as follows: as §6. It is filed as functional, cell-based. The note with it: Homo sapiens. The procedure, abridged: as §4
The nature of data set [27]: Effective concentration required for antiviral activity against HIV-1 RoJo in PBMC cells. It is filed as functional, cell-based. The conditions noted are these: Homo sapiens. An outline of the steps: as §4

Molecules are shown by their SMILES.

T2 sequence (P11712 whole entry): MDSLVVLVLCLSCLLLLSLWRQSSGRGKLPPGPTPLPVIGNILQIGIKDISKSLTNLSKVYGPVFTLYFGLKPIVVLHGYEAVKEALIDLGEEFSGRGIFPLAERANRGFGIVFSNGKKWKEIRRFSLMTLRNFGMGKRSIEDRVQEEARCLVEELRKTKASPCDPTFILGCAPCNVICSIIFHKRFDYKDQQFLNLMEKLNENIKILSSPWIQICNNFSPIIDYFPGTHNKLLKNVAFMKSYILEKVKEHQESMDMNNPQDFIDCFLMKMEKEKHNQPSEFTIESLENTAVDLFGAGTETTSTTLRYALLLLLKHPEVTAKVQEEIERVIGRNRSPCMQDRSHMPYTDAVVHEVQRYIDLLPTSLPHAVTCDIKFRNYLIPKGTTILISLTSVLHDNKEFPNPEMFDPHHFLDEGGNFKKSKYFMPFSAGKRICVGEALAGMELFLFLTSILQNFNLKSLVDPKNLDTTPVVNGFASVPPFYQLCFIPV
T3 sequence (P08684 whole entry): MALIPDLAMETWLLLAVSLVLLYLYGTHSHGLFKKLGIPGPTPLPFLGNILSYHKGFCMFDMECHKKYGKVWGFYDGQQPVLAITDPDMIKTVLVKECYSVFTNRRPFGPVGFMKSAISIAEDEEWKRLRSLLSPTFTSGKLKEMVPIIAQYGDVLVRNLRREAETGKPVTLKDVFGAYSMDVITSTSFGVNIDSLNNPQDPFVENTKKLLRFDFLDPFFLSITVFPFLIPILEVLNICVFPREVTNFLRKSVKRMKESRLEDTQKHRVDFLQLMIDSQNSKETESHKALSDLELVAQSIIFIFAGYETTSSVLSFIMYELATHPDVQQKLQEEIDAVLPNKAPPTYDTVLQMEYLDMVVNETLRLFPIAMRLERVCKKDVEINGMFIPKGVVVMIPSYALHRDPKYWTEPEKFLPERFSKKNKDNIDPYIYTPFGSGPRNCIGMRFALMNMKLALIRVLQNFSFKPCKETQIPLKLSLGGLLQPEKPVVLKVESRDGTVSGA

On to `Cc1cc(SC2=C(O)OC(CCc3ccccc3)(C(C)C)CC2=O)c(C(C)(C)C)cc1NS(=O)(=O)c1ccc(C(F)(F)F)cc1` (centres undefined), for which the affinity in data set [1], expressed as Ki, was 0.027 µM. Moreover, in data set [2], the CC50 is 24 µM. For the same compound, in data set [3] (Human immunodeficiency virus 1, CCRF-CEM), the EC50 (commonly the concentration giving half of the maximal effect) was found to be 0.7 µM.
`CC(C)(C)NC(=O)[C@@H]1CN(Cc2cccnc2)CCN1C[C@@H](O)C[C@@H](Cc1ccccc1)C(=O)N[C@H]1c2ccccc2C[C@H]1O`: the values for the residual activity at 10 µM in data set [4] and in data set [11] were 82% and 89%, respectively. The residual activity – broadly, the signal under treatment as a percentage of the control signal – at 100 µM in data set [5] was 68%; in data set [13], 31%. Besides, the CC50 in data set [6], in [7] and in data set [8] was greater than 100 µM each time. Also, the residual activity at 1 µM in data set [9] is 93%; in data set [10] it was 100%. The values for the concentration for a half-maximal effect (EC50) in data set [12], in data set [14] and in [15] were 3 µM, 16.6 µM and greater than 100 µM, respectively.
For `Cc1cc(SC2=C(O)O[C@](CCc3ccc(O)cc3)(C(C)C)CC2=O)c(C(C)(C)C)cc1N` (stereo in doubt; 1R), the CC50 in data set [16] worked out at 215 µM. Besides, the EC50 in data set [3] (ccrf-cem) was determined as 91 µM.
In the case of `Cc1cc(SC2=C(O)O[C@](CCc3ccc(O)cc3)(C(C)C)CC2=O)c(C(C)(C)C)cc1N` (stereo in doubt; 1S), the residual activity at 10 µM stood at 95% in [4], 96.8% in data set [19] and 75.5% in data set [11]. Besides, the values for the residual activity at 100 µM in data set [17], in data set [5] and in data set [13] were 41.1%, 21.6% and 56.7%, respectively. For the same compound, the concentration giving a half-maximal response (EC50) is 0.59 µM in data set [18]; 0.22 µM in [20]; 0.24 µM in data set [23]; 0.25 µM in data set [24]; 0.31 µM in data set [25]; 0.49 µM in [3] (ccrf-cem). The EC50 was 0.74 µM in data set [26] and 0.2 µM in data set [27]. Further, the CC50 was greater than 100 µM in data set [6]; greater than 100 µM in data set [7]; greater than 100 µM in [8] (pooled result: one value given for 5 cell lines, strains, targets or settings); 215 µM in data set [2]. In addition, the residual activity at 1 µM in data set [9] turned out to be 93.2%; in data set [10] it was 105%; in data set [21], 103%. For the same compound, in data set [22], the AUC (as a rule, the area under the concentration-time curve, a measure of exposure) is 46300 ng·h/mL.
